Measured values collected from several papers.
Compare with care: the assays were run in different laboratories.
Target: RAF proto-oncogene serine/threonine-protein kinase (RAF1, Homo sapiens, UniProt P04049)

For `Cn1cc(Cl)c2c(Oc3c(F)cc(Nc4cc(Cl)nc(N)n4)cc3F)ccnc21`, the remaining binding was 91% (cell-free assay, competition with immobilised ligand; 0.1 µM).
For `O=C(c1ccc(Nc2nccc(-c3cc4ccccc4s3)n2)cc1)N1CCC(N2CCCC2)CC1`, the remaining binding was 84% (binding, competition with immobilised ligand; 1 µM).
The remaining binding of `O=C(N1CCS(=O)(=O)CC1)N1C[C@H](c2ccc(OC(F)(F)F)cc2)C[C@H](c2nc(C3CC3)no2)C1` is reported as 100% (cell-free assay, competition with immobilised ligand; 1 µM).
The remaining binding of `N[C@@H]1CCN(c2nccc(-c3cnn4ncccc34)n2)C1` is reported as 80% (binding; 1 µM).
The remaining binding of `O=C(Nc1cccnn1)N1CC(C/C=C/c2cncc(Oc3ccc(C(F)(F)F)cn3)n2)C1` is reported as 100% (cell-free assay, competition with immobilised ligand; 1 µM).
The remaining binding of `C[C@@H]1CN(c2ccc3ncc(-c4ccc5[nH]nc(C6CC6)c5c4)n3n2)C[C@H](C)O1` is reported as 100% (binding, competition with immobilised ligand; 0.5 µM).
`CC(C)(C)c1ccc(-c2nc(CBr)nn2-c2cccc(O)c2)cc1` has a remaining binding of 87% (cell-free assay, competition with immobilised ligand; 10 µM).
For `CN(C)c1ncc(F)c(-c2cnn3ncccc23)n1`, the remaining binding was 96% (binding; 1 µM).
With `COc1cc(-c2cn(C3CCc4c(F)cccc4N(CC(F)(F)F)C3=O)nn2)ccc1-n1cnc(C)c1` (stereo not drawn) the remaining binding was 100% (cell-free assay, competition with immobilised ligand; 1 µM).
`O=C(NCCCN1CCOCC1)c1ccc(Nc2nccc(-c3cc4ccccc4s3)n2)cc1` has a remaining binding of 65% (binding, competition with immobilised ligand; 1 µM).
`CNC(=O)[C@@H]1CC[C@@H](n2c(-c3ccc4cnccc4c3)nc3ccc(C(=O)NCc4cccc(C(N)=O)c4)cc32)C1` has a remaining binding of 82% (binding, competition with immobilised ligand; 1 µM).
For `C[C@@H]1CCN(c2nccc(-c3cnn4ncccc34)n2)C1`, the remaining binding was 100% (binding; 1 µM).
With `N#Cc1ccccc1CSc1nnc2c(n1)[nH]c1ccccc12` the remaining binding was 100% (binding, competition with immobilised ligand; 10 µM).
With `F[C@@H]1CCN(c2nccc(-c3cnn4ncccc34)n2)C1` the remaining binding was 100% (binding; 1 µM).
The remaining binding of `C[C@@H](c1ccc(-n2cnc3c(N)ncnc32)cc1)N1CCc2nn(C)c(Cc3ccccc3)c2C1=O` is reported as 93% (binding, competition with immobilised ligand; 0.1 µM).
With `COc1ccc2c(O[C@@H]3C[C@H]4C(=O)N[C@]5(C(=O)O)CC5/C=C\CCCCC[C@H](NC(=O)OC5CCCC5)C(=O)N4C3)cc(-c3csc(NC(=O)C(C)C)n3)nc2c1C` (stereo partly drawn) the remaining binding was 95% (cell-free assay, competition with immobilised ligand; 1 µM).
For `CN(C)c1nccc(-c2cnc3ncccn23)n1`, the remaining binding was 67% (binding; 1 µM).
With `Cc1nccc(COC(=O)N2C[C@@H]3[C@@H](CNC(=O)c4ccc5[nH]nnc5c4)[C@@H]3C2)n1` the remaining binding was 94% (cell-free assay, competition with immobilised ligand; 1 µM).
The remaining binding of `Cc1cnn2ncc(-c3ccnc(N(C)C)n3)c2c1` is reported as 100% (binding; 1 µM).
For `O=C(NCC1CCOCC1)c1n[nH]cc1NC(=O)c1c(F)cccc1F`, the remaining binding was 58% (binding, competition with immobilised ligand; 1 µM).
With `c1cncc(-c2cccc(Nc3nccc(NC4CCCCC4)n3)c2)c1` the remaining binding was 94% (binding, competition with immobilised ligand; 10 µM).
`O=C(NC[C@@H]1[C@H]2CN(C(=O)OCc3cc(C(F)(F)F)cc(C(F)(F)F)c3)C[C@@H]12)c1ccc2[nH]nnc2c1` gave a remaining binding of 100% (cell-free assay, competition with immobilised ligand; 1 µM).
The remaining binding of `COc1cnc(Nc2cccc(S(N)(=O)=O)c2)nc1N1CCN(c2ccccc2)C(=O)C1` is reported as 98% (binding, competition with immobilised ligand; 1 µM).
The remaining binding of `CN(CCCC(F)(F)F)c1nccc(-c2cnn3ncccc23)n1` is reported as 83% (binding; 1 µM).
